Measured values as given in ChEMBL document CHEMBL1250496, “Novel 6,12-disubstituted chrysene as potent anticancer agent: synthesis, in vitro and in vivo study” (Eur J Med Chem, 2010).
pIC50: −log10 of the molar value.

Key:
[1] = system: HL-60; test: Cytotoxicity against human HL60 cells after 72 hrs by MTT assay; type: functional, cell-based; conditions: HL-60, 72 h
In short: (§1)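 Cells were exposed continuously to drug for 72 h, with dilutions made in RPMI 1640 + 10% FBS and final solvent below 0.625%. Relative growth was read by MTT, and IC50 was reported in μM.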

[2] = Cytotoxicity against human BRO cells after 72 hrs by MTT assay; type: functional, cell-based; in short: as §1
[3] = system: PC-3; test: Cytotoxicity against human PC3 cells after 72 hrs by MTT assay; type: functional, cell-based; in short: as §1
[4] = system: MCF7; test: Cytotoxicity against human MCF7 cells after 72 hrs by MTT assay; type: functional, cell-based; in short: as §1
[5] = system: SK-OV-3; test: Cytotoxicity against human SKOV3 cells after 72 hrs by MTT assay; type: functional, cell-based; in short: as §1
[6] = system: HT-29; test: Cytotoxicity against human HT-29 cells after 72 hrs by MTT assay; type: functional, cell-based; in short: as §1
[7] = system: P388; test: Cytotoxicity against mouse P388 cells after 72 hrs by MTT assay; type: functional, cell-based; in short: as §1
[8] = system: SK-OV-3; test: Antitumor activity against human SKOV3 xenografted in mouse assessed as reduction in tumor volume at 40 mg/kg, ip for 5 days; type: functional; design: scale not given: the % may be the effect or the level left; conditions: route intraperitoneal
In short: (§2)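 Female nu/nu mice, 6-10 weeks old. SKOV-3 cells were harvested at 80% confluence with viability >90% by trypan blue, washed, resuspended in PBS and given i.p. at 0.65 × 10^6 per mouse. Mice were sacrificed at 7 weeks and tumors counted and total volume measured per mouse.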

[9] = system: SK-OV-3; test: Antitumor activity against human SKOV3 xenografted in mouse assessed as reduction in tumor number at 40 mg/kg, ip for 5 days; type: functional; design: scale not given: the % may be the effect or the level left; conditions: route intraperitoneal; in short: as §2
[10] = system: Mus musculus; test: Toxicity in mouse assessed as weight loss at 40 mg/kg, ip; type: organism-based; design: dose 40 mg/kg, route intraperitoneal; conditions: in vivo

| SMILES | pIC50 [1] | pIC50 ([2]; Homo sapiens, BRO, 72 h) | pIC50 ([3]; Homo sapiens, PC-3, 72 h) | pIC50 ([4]; Homo sapiens, MCF7, 72 h) | pIC50 ([5]; Homo sapiens, SK-OV-3, 72 h) | pIC50 ([6]; Homo sapiens, HT-29, 72 h) | pIC50 ([7]; Mus musculus, P388, 72 h) | pIC50 ([7]; p388) | pIC50 ([2]; bro) | Activity [8] [%] | Activity [9] [%] | Activity [10] [%] | pIC50 ([3]; pc-3) | pIC50 ([4]; mcf7) | pIC50 ([5]; sk-ov-3) | pIC50 ([6]; ht-29) |
| --- | --- | --- | --- | --- | --- | --- | --- | --- | --- | --- | --- | --- | --- | --- | --- | --- |
| O=C(CCC(=O)N1CCCCC1)Nc1cc2c3ccccc3ccc2c2ccccc12 | 4.73 | < 4.00 | 4.30 | 4.61 | 4.68 | 4.48 | – | – | – | – | – | – | – | – | – | – |
| O=C(CCC(=O)N1CCCCC1)Nc1cc2c3ccccc3c(NC(=O)CCC(=O)N3CCCCC3)cc2c2ccccc12 | 4.60 | 4.35 | 4.61 | 4.68 | 4.66 | 4.39 | 4.42 | – | – | – | – | – | – | – | – | – |
| CN1CCN(C(=O)CCC(=O)Nc2cc3c4ccccc4c(NC(=O)CCC(=O)N4CCN(C)CC4)cc3c3ccccc23)CC1 | 4.38 | 4.24 | 4.81 | 4.12 | 4.14 | 4.18 | 4.01 | – | – | – | – | – | – | – | – | – |
| CN1CCN(CCCCNc2cc3c4ccccc4c(NCCCCN4CCN(C)CC4)cc3c3ccccc23)CC1 | 6.05 | – | 5.92 | 5.77 | 6.05 | 5.68 | – | 5.77 | 5.42 | – | – | – | – | – | – | – |
| CN1CCN(CCCCNc2cc3c4ccccc4c(NCCCCN4CCN(C)CC4)cc3c3ccccc23)CC1.Cl | – | – | – | – | – | – | – | 6.10 | 6.22 | 47 | 35 | 5 | 5.68 | 5.92 | 6.00 | 5.80 |
| c1ccc2c(c1)ccc1c3ccccc3c(NCCCCN3CCCCC3)cc21 | 5.96 | 5.47 | 5.43 | 5.64 | 5.36 | 5.62 | 5.66 | – | – | – | – | – | – | – | – | – |
| CN1CCN(CCCCNc2cc3c4ccccc4ccc3c3ccccc23)CC1 | 5.28 | 4.86 | 5.00 | 5.19 | 5.08 | 4.84 | 4.71 | – | – | – | – | – | – | – | – | – |
| c1ccc2c(c1)c(NCCCCN1CCCCC1)cc1c3ccccc3c(NCCCCN3CCCCC3)cc21 | 6.10 | 5.77 | 6.10 | 5.85 | 5.72 | 5.92 | 5.70 | – | – | – | – | – | – | – | – | – |
| CN1CCN(C(=O)CCC(=O)Nc2cc3c4ccccc4ccc3c3ccccc23)CC1 | 5.02 | 4.38 | 4.74 | 5.15 | 4.95 | 5.03 | 5.22 | – | – | – | – | – | – | – | – | – |
